Reference: ChEMBL document CHEMBL3425443, “Improved angiostatic activity of dasatinib by modulation with hydrophobic chains” (ACS Med Chem Lett, 2015)

What was measured:
A2780 = assay: Cytotoxicity against human A2780 cells after 72 hrs by MTT assay; type: functional, cell-based; conditions: A2780, 72 h
In short: (§1)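 Proliferation inhibition measured in human A2780 ovarian carcinoma, ECRF24 immortalized endothelial and HEK-293 embryonic kidney cells; IC50 values in μM reported as means ± SD.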

[1] = Cytotoxicity against human ECRF24 cells after 72 hrs by MTT assay; type: functional, cell-based; conditions: ECRF24, 72 h; in short: as §1
HEK293 = assay: Cytotoxicity against human HEK293 cells after 72 hrs by MTT assay; type: cell-based; conditions: HEK293, 72 h; in short: as §1
Chorioallantoic membrane = assay: Antiangiogenic activity in chicken embryo chorioallantoic membrane model assessed as inhibition of vasculature formation at 20 uM, iv dosed for 3 consecutive days by FITC-dextran fluorescence angiography; type: functional, Gallus gallus
ECRF24 = assay: Angiostatic activity in human ECRF24 cells assessed as inhibition of cell migration after 7 hrs by laser scanner cytometry based wound closure assay; type: functional
In short: (§2)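 ECRF24 endothelial monolayers wounded, then incubated 7 h with compound across a concentration range; wound closure quantified to give migration inhibition. Error bars are standard error of the mean; significance set at p < 0.05 and p < 0.01.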

[2] = Angiostatic activity in human ECRF24 cells assessed as inhibition of cell migration at 50 uM after 7 hrs by laser scanner cytometry based wound closure assay; type: functional; conditions: ECRF24, 7 h; in short: as §2
[3] = Selectivity index, ratio of cytotoxic IC50 for HEK293 cells to antiangiogenic activity in chicken embryo chorioallantoic membrane model

| SMILES | IC50 (A2780) [µM] | IC50 [1] [µM] | IC50 (HEK293) [µM] | inhibition (INH) (Chorioallantoic membrane) [%] | inhibition (ECRF24) | inhibition at 50 µM [2] [%] | Selectivity Index [3] |
| --- | --- | --- | --- | --- | --- | --- | --- |
| Cc1nc(Nc2ncc(C(=O)Nc3c(C)cccc3Cl)s2)cc(N2CCN(CCOC(=O)CCC(=O)OCCC(F)(F)C(F)(F)C(F)(F)C(F)(F)C(F)(F)C(F)(F)C(F)(F)C(F)(F)F)CC2)n1 | 118 | 96 | > 500 | – | – | – | – |
| CCCCCCCCCCCCOC(=O)CCCC(=O)OCCN1CCN(c2cc(Nc3ncc(C(=O)Nc4c(C)cccc4Cl)s3)nc(C)n2)CC1 | 53 | 135 | > 500 | – | – | – | – |
| CCCCCCCCCCCCCCCCCCOC(=O)CCCC(=O)OCCN1CCN(c2cc(Nc3ncc(C(=O)Nc4c(C)cccc4Cl)s3)nc(C)n2)CC1 | 125 | 101 | > 500 | – | – | – | – |
| Cc1nc(Nc2ncc(C(=O)Nc3c(C)cccc3Cl)s2)cc(N2CCN(CCOC(=O)CCCC(=O)OCCC(F)(F)C(F)(F)C(F)(F)C(F)(F)C(F)(F)C(F)(F)F)CC2)n1 | 28.3 | > 500 | > 500 | – | – | – | – |
| CCCCCCCCCCCCOC(=O)CCC(=O)OCCN1CCN(c2cc(Nc3ncc(C(=O)Nc4c(C)cccc4Cl)s3)nc(C)n2)CC1 | 45 | 27 | > 500 | – | – | – | – |
| Cc1nc(Nc2ncc(C(=O)Nc3c(C)cccc3Cl)s2)cc(N2CCN(CCO)CC2)n1.O [DASATINIB] | 8.7 | 5.7 | 14.3 | 8 | Dose-dependent effect | 65 | – |
| CCCCCCCCCCOC(=O)CCC(=O)OCCN1CCN(c2cc(Nc3ncc(C(=O)Nc4c(C)cccc4Cl)s3)nc(C)n2)CC1 | 22.5 | 30 | 46 | – | – | – | – |
| CCCCCCCCCCOC(=O)CCCC(=O)OCCN1CCN(c2cc(Nc3ncc(C(=O)Nc4c(C)cccc4Cl)s3)nc(C)n2)CC1 | 119 | 34 | 29 | – | – | – | – |
| Cc1nc(Nc2ncc(C(=O)Nc3c(C)cccc3Cl)s2)cc(N2CCN(CCOC(=O)CCCC(=O)OCCC(F)(F)C(F)(F)C(F)(F)C(F)(F)C(F)(F)C(F)(F)C(F)(F)C(F)(F)F)CC2)n1 | 121 | 57 | > 500 | 45 | Dose-dependent effect | 15 | 25 |
| Cc1nc(Nc2ncc(C(=O)Nc3c(C)cccc3Cl)s2)cc(N2CCN(CCOC(=O)CCCC(=O)OCCC(F)(F)C(F)(F)C(F)(F)C(F)(F)C(F)(F)C(F)(F)C(F)(F)C(F)(F)C(F)(F)C(F)(F)F)CC2)n1 | > 500 | 102 | > 500 | – | – | – | – |
| CCCCCCCCOC(=O)CCC(=O)OCCN1CCN(c2cc(Nc3ncc(C(=O)Nc4c(C)cccc4Cl)s3)nc(C)n2)CC1 | 10.6 | 7.8 | 52 | – | – | – | – |
| CCCCCCCCCCCCCCCCCCOC(=O)CCC(=O)OCCN1CCN(c2cc(Nc3ncc(C(=O)Nc4c(C)cccc4Cl)s3)nc(C)n2)CC1 | 108 | 105 | > 500 | – | – | – | – |
| Cc1nc(Nc2ncc(C(=O)Nc3c(C)cccc3Cl)s2)cc(N2CCN(CCOC(=O)CCC(=O)OCCC(F)(F)C(F)(F)C(F)(F)C(F)(F)C(F)(F)C(F)(F)C(F)(F)C(F)(F)C(F)(F)C(F)(F)F)CC2)n1 | 90 | 24 | > 500 | 18 | – | – | – |
| CCCCCCCCOC(=O)CCCC(=O)OCCN1CCN(c2cc(Nc3ncc(C(=O)Nc4c(C)cccc4Cl)s3)nc(C)n2)CC1 | 12 | 18 | 18 | – | – | – | – |
| Cc1nc(Nc2ncc(C(=O)Nc3c(C)cccc3Cl)s2)cc(N2CCN(CCOC(=O)CCC(=O)OCCC(F)(F)C(F)(F)C(F)(F)C(F)(F)C(F)(F)C(F)(F)F)CC2)n1 | 130 | 122 | 58 | – | – | – | – |
